ChEMBL document CHEMBL2434917, “Synthesis and anticancer activity of some novel 2-phenazinamine derivatives” (Eur J Med Chem, 2013)

Tests used:
K562 [1] = test: Cytotoxicity against human K562 cells after 48 hrs by MTT assay; format: functional, cell-based; conditions: K562, 48 h
How it was run: (§1)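 Cells were kept in RPMI-1640 with 10% FBS, streptomycin and penicillin at 37 °C under 5% CO2. They were seeded at 5000/well and left 24 h, then exposed 48 h to compound (DMSO stock diluted in medium, DMSO ≤0.2%) at final 0.16, 0.63, 2.5, 10, 40 and 160 μM. MTT was added (10% v/v of 5 mg/ml) for 4 h, formazan was dissolved in DMSO and A490 read. IC50 came from the viability-versus-dose plot against control, with three repeats.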

MCF7 [2] = test: Cytotoxicity against human MCF7 cells after 48 hrs by MTT assay; format: functional, cell-based; conditions: MCF7, 48 h; how it was run: as §1
HEK-293T = test: Cytotoxicity against human 293T cells after 48 hrs by MTT assay; format: cell-based; how it was run: as §1
HCT-116 = test: Cytotoxicity against human HCT116 cells after 48 hrs by MTT assay; format: functional, cell-based; conditions: HCT-116, 48 h; how it was run: as §1
K562 [3] = test: Ratio of cisplatin IC50 to compound IC50 for human K562 cells; format: functional
MGC-803 = test: Cytotoxicity against human MGC803 cells after 48 hrs by MTT assay; format: functional, cell-based; conditions: MGC-803, 48 h; how it was run: as §1
HepG2 [4] = test: Cytotoxicity against human HepG2 cells after 48 hrs by MTT assay; format: functional, cell-based; conditions: HepG2, 48 h; how it was run: as §1
HepG2 [5] = test: Ratio of cisplatin IC50 to compound IC50 for human HepG2 cells; format: functional
HepG2 [6] = test: Induction apoptosis in human HepG2 cells assessed as late apoptosis or necrosis cells level at 50 uM after 24 hrs using Annexin V-FITC and propidium iodide staining by flow cytometry analysis (reference value: 5.7%); format: functional
HepG2 [7] = test: Induction apoptosis in human HepG2 cells assessed as apoptotic cells level at 50 uM after 24 hrs using Annexin V-FITC and propidium iodide staining by flow cytometry analysis (reference value: 8.3%); format: functional
MCF7 [8] = test: Ratio of cisplatin IC50 to compound IC50 for human MCF7 cells; format: functional

| SMILES | IC50 (K562 [1]) | IC50 (MCF7 [2]) | IC50 (HEK-293T) | IC50 (HCT-116) | Ratio IC50 (K562 [3]) | IC50 (MGC-803) | IC50 (HepG2 [4]) | Ratio IC50 (HepG2 [5]) | Activity (HepG2 [6]) | Activity (HepG2 [7]) | Ratio IC50 (MCF7 [8]) |
| --- | --- | --- | --- | --- | --- | --- | --- | --- | --- | --- | --- |
| CC(=O)Nc1ccc2nc3ccccc3nc2c1 | 49.2 µM | 82.6 µM | > 160 µM | > 160 µM | 1.1 | 93.1 µM | > 160 µM | – | – | – | – |
| O=C(Nc1ccc2nc3ccccc3nc2c1)c1ccccc1 | > 160 µM | > 160 µM | > 160 µM | 28.2 µM | – | > 160 µM | > 160 µM | – | – | – | – |
| O=C(Nc1ccc2nc3ccccc3nc2c1)c1cccc2ccccc12 | 61.2 µM | 30.1 µM | > 160 µM | 131 µM | – | 87.9 µM | 44.2 µM | – | – | – | – |
| O=C(Nc1ccc2nc3ccccc3nc2c1)c1ccco1 | – | 28.8 µM | > 160 µM | 86.6 µM | – | – | 52.2 µM | – | – | – | – |
| O=C(Nc1ccc2nc3ccccc3nc2c1)c1cccs1 | > 160 µM | > 160 µM | > 160 µM | 68.1 µM | – | > 160 µM | > 160 µM | – | – | – | – |
| O=C(Cc1cccs1)Nc1ccc2nc3ccccc3nc2c1 | – | > 160 µM | > 160 µM | 95.6 µM | – | – | > 160 µM | – | – | – | – |
| CCOC(=O)Nc1ccc2nc3ccccc3nc2c1 | > 160 µM | 46.1 µM | > 160 µM | > 160 µM | – | > 160 µM | 15.2 µM | 1.2 | – | – | – |
| O=C(CCCl)Nc1ccc2nc3ccccc3nc2c1 | 74.5 µM | 37.6 µM | > 160 µM | 141 µM | – | 59.5 µM | > 160 µM | – | – | – | – |
| O=S(=O)(Nc1ccc2nc3ccccc3nc2c1)c1ccccc1 | > 160 µM | > 160 µM | > 160 µM | > 160 µM | – | > 160 µM | > 160 µM | – | – | – | – |
| CN(C)C(=O)Nc1ccc2nc3ccccc3nc2c1 | – | 35.1 µM | > 160 µM | 144 µM | – | – | > 160 µM | – | – | – | – |
| CCC(=O)Nc1ccc2nc3ccccc3nc2c1 | 57.7 µM | 40.7 µM | > 160 µM | 18.9 µM | – | 63.9 µM | > 160 µM | – | – | – | – |
| CCCC(=O)Nc1ccc2nc3ccccc3nc2c1 | > 160 µM | 68.8 µM | 110 µM | 62.3 µM | – | 43.5 µM | > 160 µM | – | – | – | – |
| O=C(Cc1ccccc1)Nc1ccc2nc3ccccc3nc2c1 | > 160 µM | > 160 µM | > 160 µM | > 160 µM | – | > 160 µM | > 160 µM | – | – | – | – |
| O=C(Nc1ccc2nc3ccccc3nc2c1)c1ccccc1Cl | 33.4 µM | > 160 µM | > 160 µM | 91.9 µM | 1.7 | > 160 µM | 16.5 µM | 1.1 | 20.5% | 36.1% | – |
| O=C(Nc1ccc2nc3ccccc3nc2c1)c1cccc(Cl)c1 | > 160 µM | > 160 µM | > 160 µM | > 160 µM | – | > 160 µM | > 160 µM | – | – | – | – |
| Cc1ccc(C(=O)Nc2ccc3nc4ccccc4nc3c2)cc1 | > 160 µM | > 160 µM | > 160 µM | > 160 µM | – | > 160 µM | > 160 µM | – | – | – | – |
| Cc1ccccc1C(=O)Nc1ccc2nc3ccccc3nc2c1 | > 160 µM | 11.6 µM | > 160 µM | > 160 µM | – | 27.2 µM | > 160 µM | – | – | – | 2.4 |
| Cc1cccc(C(=O)Nc2ccc3nc4ccccc4nc3c2)c1 | > 160 µM | > 160 µM | 56.2 µM | > 160 µM | – | 89 µM | 16.7 µM | 1.1 | – | – | – |
| COc1ccc(C(=O)Nc2ccc3nc4ccccc4nc3c2)cc1 | > 160 µM | > 160 µM | > 160 µM | > 160 µM | – | 50.1 µM | > 160 µM | – | – | – | – |
| O=C(Nc1ccc2nc3ccccc3nc2c1)C1CCCCC1 | 78.9 µM | 137 µM | > 160 µM | > 160 µM | – | 67.1 µM | > 160 µM | – | – | – | – |
| O=C(CCC1CCCC1)Nc1ccc2nc3ccccc3nc2c1 | 157 µM | > 160 µM | > 160 µM | > 160 µM | – | 122 µM | > 160 µM | – | – | – | – |
